{"source": "paper PMC3954597", "about": "(Biochemistry, 2014)", "assay_type_in_all_cases": "biochemical", "key": {"PTP1B": {"target": "T1, PTP1B (Homo sapiens, UniProt P18031)", "T1 sequence (P18031 1-321)": "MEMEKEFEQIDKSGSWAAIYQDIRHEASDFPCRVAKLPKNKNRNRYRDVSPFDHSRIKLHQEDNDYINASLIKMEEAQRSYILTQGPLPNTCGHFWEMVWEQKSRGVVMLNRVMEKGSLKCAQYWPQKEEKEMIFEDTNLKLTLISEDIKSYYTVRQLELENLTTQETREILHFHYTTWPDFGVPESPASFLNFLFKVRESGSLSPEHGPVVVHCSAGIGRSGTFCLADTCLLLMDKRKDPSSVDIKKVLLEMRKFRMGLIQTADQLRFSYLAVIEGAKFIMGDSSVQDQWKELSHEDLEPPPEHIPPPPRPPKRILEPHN", "assay": "PTP assay, wild-type PTP1B", "details": "for kcat/KM x10^6: WT catalytic domain aa 1–321, 100 mM HEPES pH 7.4, monitored at 282 nm", "how_it_was_run": "(§1)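 E. coli-expressed catalytic domains were used: wild-type, R24M or R47E PTP1B (aa 1–321), and SHP-1 (aa 205–595). Reactions started with PTP (0.5–20000 nM final) and dephosphorylation was monitored continuously at 282 nm. kcat, KM and kcat/KM came from initial-rate fits (Michaelis–Menten, or V = kcat[E][S]/KM when KM >> [S]) or from fits of progress curves.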"}, "PTPRC": {"target": "T2, PTPRC (Homo sapiens, UniProt P08575)", "T2 sequence (P08575 620-1236)": "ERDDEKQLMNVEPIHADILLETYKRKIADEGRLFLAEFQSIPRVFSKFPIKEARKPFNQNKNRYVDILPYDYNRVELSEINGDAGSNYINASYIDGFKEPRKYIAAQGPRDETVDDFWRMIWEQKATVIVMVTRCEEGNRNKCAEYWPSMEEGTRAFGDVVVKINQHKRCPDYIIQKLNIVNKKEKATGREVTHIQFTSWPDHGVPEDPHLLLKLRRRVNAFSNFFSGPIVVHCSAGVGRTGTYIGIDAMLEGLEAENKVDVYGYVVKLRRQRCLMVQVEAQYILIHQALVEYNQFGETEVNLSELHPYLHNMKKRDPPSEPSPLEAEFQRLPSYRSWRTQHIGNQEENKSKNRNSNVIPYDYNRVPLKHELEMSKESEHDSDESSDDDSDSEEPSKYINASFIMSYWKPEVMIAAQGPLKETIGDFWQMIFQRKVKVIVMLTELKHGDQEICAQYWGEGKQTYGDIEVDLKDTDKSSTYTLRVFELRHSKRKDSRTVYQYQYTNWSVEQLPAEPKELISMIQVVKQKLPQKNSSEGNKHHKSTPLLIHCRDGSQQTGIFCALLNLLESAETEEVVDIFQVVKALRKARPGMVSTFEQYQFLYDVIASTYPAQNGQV", "assay": "PTP assay, PTPRC", "details": "for Km / kcat / kcat/KM x10^6: catalytic domain, 100 mM HEPES pH 7.4, monitored at 282 nm", "how_it_was_run": "(§2)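 His-tagged catalytic domains were made in E. coli: PTPD2 aa 876–1187 and PTPRC aa 620–1236 with N-terminal tags, PTPD1 aa 875–1174 and SHP-2 aa 199–593 with C-terminal tags. Enzyme was added at 0.5–20000 nM final. A282 (Δε 1102 M−1 cm−1) was followed. Constants came from Michaelis–Menten fits of initial rates (<60 s), or from fits of progress curves run to substrate depletion.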"}, "PTPRB": {"target": "PTPRB (Homo sapiens, UniProt P23467)", "sequence (P23467 1686-1971)": "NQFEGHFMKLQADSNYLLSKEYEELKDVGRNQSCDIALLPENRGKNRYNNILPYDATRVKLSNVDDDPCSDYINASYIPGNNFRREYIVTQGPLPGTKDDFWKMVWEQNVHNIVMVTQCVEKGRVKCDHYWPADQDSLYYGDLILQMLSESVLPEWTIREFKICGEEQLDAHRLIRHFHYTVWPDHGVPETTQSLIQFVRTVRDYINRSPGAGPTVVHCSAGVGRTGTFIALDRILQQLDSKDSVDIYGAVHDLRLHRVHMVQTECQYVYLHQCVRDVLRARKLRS", "assay": "PTP assay, PTPRB", "details": "for Km / kcat / kcat/KM x10^6: catalytic domain, 100 mM HEPES pH 7.4, monitored at 282 nm"}, "TCPTP": {"target": "T3, TCPTP (Homo sapiens, UniProt P17706)", "T3 sequence (P17706 1-314)": "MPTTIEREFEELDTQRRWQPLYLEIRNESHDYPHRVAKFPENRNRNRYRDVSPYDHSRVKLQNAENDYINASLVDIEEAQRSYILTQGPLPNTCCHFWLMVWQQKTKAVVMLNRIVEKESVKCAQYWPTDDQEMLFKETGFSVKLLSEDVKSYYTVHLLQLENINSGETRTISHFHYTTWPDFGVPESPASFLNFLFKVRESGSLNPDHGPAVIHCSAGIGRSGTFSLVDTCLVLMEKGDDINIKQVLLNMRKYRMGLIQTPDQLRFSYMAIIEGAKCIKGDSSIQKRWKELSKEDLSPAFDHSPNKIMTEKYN", "assay": "PTP assay, TCPTP"}, "PTPRA": {"target": "PTPRA (Homo sapiens, UniProt P18433)", "assay": "PTP assay, PTPRA", "how_it_was_run": "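His-tagged PTPRA catalytic domain (aa 224–802), expressed in E. coli. Dephosphorylation was followed continuously at 282 nm (Δε = 1102 M−1 cm−1). Initial rates were fitted to Michaelis-Menten or V = kcat[E][S]/KM, or full progress curves were fitted to depletion.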"}, "PTPD1": {"target": "T4, PTPD1 (Homo sapiens, UniProt Q16825)", "T4 sequence (Q16825 875-1174)": "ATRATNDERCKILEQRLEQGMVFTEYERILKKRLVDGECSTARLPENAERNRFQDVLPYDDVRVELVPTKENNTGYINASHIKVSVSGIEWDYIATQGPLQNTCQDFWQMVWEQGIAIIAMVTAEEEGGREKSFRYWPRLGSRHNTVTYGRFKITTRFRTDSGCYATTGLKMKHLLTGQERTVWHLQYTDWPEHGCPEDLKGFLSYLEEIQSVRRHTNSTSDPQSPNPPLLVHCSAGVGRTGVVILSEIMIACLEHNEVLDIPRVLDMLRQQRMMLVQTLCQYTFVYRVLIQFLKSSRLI", "assay": "PTP assay, PTPD1", "how_it_was_run": "as §2"}, "SHP-1": {"target": "SHP-1 (Homo sapiens, UniProt P29350)", "sequence (P29350 205-595)": "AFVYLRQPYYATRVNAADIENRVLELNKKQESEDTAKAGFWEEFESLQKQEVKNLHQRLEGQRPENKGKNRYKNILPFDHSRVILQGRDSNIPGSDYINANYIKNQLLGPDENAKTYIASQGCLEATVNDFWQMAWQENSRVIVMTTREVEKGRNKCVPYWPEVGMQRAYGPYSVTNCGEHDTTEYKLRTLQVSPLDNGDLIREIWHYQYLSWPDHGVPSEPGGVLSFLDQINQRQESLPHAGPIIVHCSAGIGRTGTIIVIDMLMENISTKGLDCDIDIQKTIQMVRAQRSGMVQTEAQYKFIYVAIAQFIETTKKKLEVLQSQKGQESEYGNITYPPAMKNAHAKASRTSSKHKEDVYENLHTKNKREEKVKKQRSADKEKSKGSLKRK", "assay": "PTP assay, SHP-1", "details": "catalytic domain; 100 mM HEPES pH 7.4; monitored at 282 nm", "how_it_was_run": "as §1"}, "SHP-2": {"target": "T5, SHP-2 (Homo sapiens, UniProt Q06124)", "T5 sequence (Q06124 199-593)": "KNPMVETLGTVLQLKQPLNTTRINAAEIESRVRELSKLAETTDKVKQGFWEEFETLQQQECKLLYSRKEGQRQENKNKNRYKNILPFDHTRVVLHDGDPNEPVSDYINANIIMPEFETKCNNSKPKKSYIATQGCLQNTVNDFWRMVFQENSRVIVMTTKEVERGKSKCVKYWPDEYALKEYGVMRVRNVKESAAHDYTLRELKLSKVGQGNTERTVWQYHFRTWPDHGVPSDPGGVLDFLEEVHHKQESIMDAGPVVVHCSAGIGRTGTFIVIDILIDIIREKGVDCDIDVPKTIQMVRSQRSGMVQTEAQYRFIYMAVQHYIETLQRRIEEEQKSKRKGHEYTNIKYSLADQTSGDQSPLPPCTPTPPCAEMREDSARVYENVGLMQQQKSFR", "assay": "PTP assay, SHP-2", "details": "catalytic domain; 100 mM HEPES pH 7.4; monitored at 282 nm", "how_it_was_run": "as §2"}, "[1]": {"details": "kcat/KM of neutral peptide over basic Ac-YRKRFpYRYKF-NH2"}, "[2]": {"details": "catalytic domain, 100 mM HEPES pH 7.4, monitored at 282 nm"}, "[3]": {"details": "kcat/KM of acidic peptide over basic Ac-YRKRFpYRYKF-NH2"}, "[4]": {"details": "kcat/KM of acidic peptide over neutral Ac-SASASpYSASA-NH2"}}, "data": [{"substance": "Ac-SASASpYSASA-NH2", "values": [{"measurement": "kcat/KM x 10^7", "setting": "PTP1B; WT PTP1B aa 1–321, pH 7.4", "value": "0.23 x 10^7 M^−1 s^−1"}, {"measurement": "kcat/KM x10^6", "setting": "PTP1B", "value": "2.3 x10^6 M^−1 s^−1"}, {"measurement": "Neutral/Basic ratio of kcat/KM values", "setting": "PTP1B; [1]", "value": 61}, {"measurement": "Km", "setting": "PTPRC", "value": "170 ± 20", "unit": "µM"}, {"measurement": "kcat", "setting": "PTPRC", "value": "340 ± 50", "unit": "s⁻¹"}, {"measurement": "kcat/KM x10^6", "setting": "PTPRC", "value": "2.0 x10^6 M^−1 s^−1"}, {"measurement": "Neutral/Basic ratio of kcat/KM values", "setting": "PTPRC; [1]", "value": 41}, {"measurement": "Km", "setting": "PTPRB", "value": "26 ± 1", "unit": "µM"}, {"measurement": "kcat", "setting": "PTPRB", "value": "56 ± 2", "unit": "s⁻¹"}, {"measurement": "kcat/KM x10^6", "setting": "PTPRB", "value": "2.2 x10^6 M^−1 s^−1"}, {"measurement": "Neutral/Basic ratio of kcat/KM values", "setting": "PTPRB; [1]", "value": 77}, {"measurement": "Km", "setting": "TCPTP; [2]", "value": "10 ± 1", "unit": "µM"}, {"measurement": "kcat", "setting": "TCPTP; [2]", "value": "17 ± 2", "unit": "s⁻¹"}, {"measurement": "kcat/KM x10^6", "setting": "TCPTP; [2]", "value": "1.7 x10^6 M^−1 s^−1"}, {"measurement": "Neutral/Basic ratio of kcat/KM values", "setting": "TCPTP; [1]", "value": 53}, {"measurement": "kcat/KM x10^6", "setting": "PTPRA; [2]", "value": "0.023 x10^6 M^−1 s^−1"}, {"measurement": "Neutral/Basic ratio of kcat/KM values", "setting": "PTPRA; [1]", "value": 0.5}, {"measurement": "kcat/KM x10^6", "setting": "PTPD1; [2]", "value": "0.0000038 x10^6 M^−1 s^−1"}, {"measurement": "Neutral/Basic ratio of kcat/KM values", "setting": "PTPD1; [1]", "value": 0.7}]}, {"substance": "Ac-YDEDFpYDYEF-NH2", "values": [{"measurement": "kcat/KM x10^6", "setting": "PTP1B", "value": "55 x10^6 M^−1 s^−1"}, {"measurement": "Acidic/Basic ratio of kcat/KM values", "setting": "PTP1B; [3]", "value": 1500}, {"measurement": "Acidic/Neutral ratio of kcat/KM values", "setting": "PTP1B; [4]", "value": 24}, {"measurement": "Km", "setting": "PTPRC", "value": "7 ± 0.9", "unit": "µM"}, {"measurement": "kcat", "setting": "PTPRC", "value": "300 ± 20", "unit": "s⁻¹"}, {"measurement": "kcat/KM x10^6", "setting": "PTPRC", "value": "43 x10^6 M^−1 s^−1"}, {"measurement": "Acidic/Basic ratio of kcat/KM values", "setting": "PTPRC; [3]", "value": 880}, {"measurement": "Acidic/Neutral ratio of kcat/KM values", "setting": "PTPRC; [4]", "value": 22}, {"measurement": "Km", "setting": "PTPRB", "value": "1.8 ± 0.4", "unit": "µM"}, {"measurement": "kcat", "setting": "PTPRB", "value": "55 ± 2", "unit": "s⁻¹"}, {"measurement": "kcat/KM x10^6", "setting": "PTPRB", "value": "31 x10^6 M^−1 s^−1"}, {"measurement": "Acidic/Basic ratio of kcat/KM values", "setting": "PTPRB; [3]", "value": 1100}, {"measurement": "Acidic/Neutral ratio of kcat/KM values", "setting": "PTPRB; [4]", "value": 14}, {"measurement": "Km", "setting": "PTPRA; [2]", "value": "260 ± 30", "unit": "µM"}, {"measurement": "kcat", "setting": "PTPRA; [2]", "value": "19 ± 0.6", "unit": "s⁻¹"}, {"measurement": "kcat/KM x10^6", "setting": "PTPRA; [2]", "value": "0.075 x10^6 M^−1 s^−1"}, {"measurement": "Acidic/Basic ratio of kcat/KM values", "setting": "PTPRA; [3]", "value": 2}, {"measurement": "Acidic/Neutral ratio of kcat/KM values", "setting": "PTPRA; [4]", "value": 3}, {"measurement": "Km", "setting": "PTPD1; [2]", "value": "26 ± 5", "unit": "µM"}, {"measurement": "kcat", "setting": "PTPD1; [2]", "value": "0.032 ± 0.005", "unit": "s⁻¹"}, {"measurement": "kcat/KM x10^6", "setting": "PTPD1; [2]", "value": "0.0012 x10^6 M^−1 s^−1"}, {"measurement": "Acidic/Basic ratio of kcat/KM values", "setting": "PTPD1; [3]", "value": 220}, {"measurement": "Acidic/Neutral ratio of kcat/KM values", "setting": "PTPD1; [4]", "value": 330}]}, {"substance": "Ac-YRKRFpYRYKF-NH2", "values": [{"measurement": "kcat/KM x10^6", "setting": "PTP1B", "value": "0.037 x10^6 M^−1 s^−1"}, {"measurement": "kcat/KM x10^6", "setting": "PTPRC", "value": "0.049 x10^6 M^−1 s^−1"}, {"measurement": "kcat/KM x10^6", "setting": "PTPRB", "value": "0.028 x10^6 M^−1 s^−1"}, {"measurement": "kcat/KM x10^6", "setting": "TCPTP; [2]", "value": "0.032 x10^6 M^−1 s^−1"}, {"measurement": "kcat/KM x10^6", "setting": "SHP-1", "value": "0.00023 x10^6 M^−1 s^−1"}, {"measurement": "kcat/KM x10^6", "setting": "SHP-2", "value": "0.00015 x10^6 M^−1 s^−1"}, {"measurement": "kcat/KM x10^6", "setting": "PTPRA; [2]", "value": "0.045 x10^6 M^−1 s^−1"}, {"measurement": "kcat/KM x10^6", "setting": "PTPD1; [2]", "value": "0.0000057 x10^6 M^−1 s^−1"}]}]}
